Converted amounts (≈) assume the structure as drawn.

For assay [1], the system named is Mycobacterium tuberculosis. Nature of the assay: Antimycobacterial activity against Mycobacterium tuberculosis by whole-cell assay. It counts as functional.
Assay [2] deals with T1, 1-deoxy-D-xylulose 5-phosphate reductoisomerase (Mycobacterium tuberculosis) (UniProt P9WNS1).
T1 sequence (whole entry): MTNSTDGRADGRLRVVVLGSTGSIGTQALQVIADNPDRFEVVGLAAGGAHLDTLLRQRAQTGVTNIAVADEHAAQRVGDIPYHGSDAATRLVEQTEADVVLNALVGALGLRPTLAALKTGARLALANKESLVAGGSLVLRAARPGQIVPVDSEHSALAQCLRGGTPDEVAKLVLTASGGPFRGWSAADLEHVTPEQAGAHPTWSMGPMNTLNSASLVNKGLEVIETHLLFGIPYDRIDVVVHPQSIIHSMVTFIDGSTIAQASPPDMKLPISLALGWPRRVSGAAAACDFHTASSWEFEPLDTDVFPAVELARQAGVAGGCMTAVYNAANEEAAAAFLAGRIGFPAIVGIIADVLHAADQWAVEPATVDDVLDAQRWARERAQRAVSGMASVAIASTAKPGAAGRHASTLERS
Nature of the assay: Inhibition of Mycobacterium tuberculosis DXR assessed as reduction of 1-deoxy-D-xylulose 5-phosphate into 2-C-methyl-D-erythritol-4-phosphate at 100 uM measured for every 5 secs upto 500 secs by spectrophotometry analysis. An outline of the steps: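 MtDXR reaction in 50 mM HEPES-NaOH pH 7.5, 100 mM NaCl, 1.5 mM MnCl2, 0.2 mM NADPH, 0.2 mM DXP and a single inhibitor concentration. Started by adding DXP and run at 22 °C. NADPH consumption read as A340 every 5 s for 500 s. Initial velocity from the linear slope gives % inhibition relative to the uninhibited reaction.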

Assay [3] has as its target T2, 1-deoxy-D-xylulose 5-phosphate reductoisomerase (Mycobacterium tuberculosis, UniProt P9WNS1).
T2 sequence (P9WNS1 whole entry): T1 sequence (whole entry)
The assay can be described thus: Inhibition of Mycobacterium tuberculosis DXR assessed as reduction of 1-deoxy-D-xylulose 5-phosphate into 2-C-methyl-D-erythritol-4-phosphate measured for every 5 secs upto 500 secs by spectrophotometry analysis. An outline of the steps: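 MtDXR in 50 mM HEPES-NaOH pH 7.5, 100 mM NaCl, 1.5 mM MnCl2, 0.2 mM NADPH and 0.2 mM DXP, started with DXP at 22 °C. A340 read every 5 s for 500 s. Six inhibitor concentrations spanning 0.01–1000. Initial-rate activities relative to the uninhibited reaction were fitted to a Hi/Lo four-parameter curve for IC50.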

Usually MIC stands for the lowest concentration that inhibits growth of the organism. As usually defined, the inhibition is how much of the control response was suppressed. As a reminder, the IC50 is the concentration that gives 50% inhibition. `O=P(O)(O)CCc1ccc(O)c(O)c1` displayed a minimum inhibitory concentration (MIC) in assay [1] of over 512 µg/mL. In addition, the inhibition in assay [2] was found to be 78%. For the same compound, the IC50 in assay [3] was 41 µM. In turn, `O=c1cccc(CCP(=O)(O)O)n1O` had an MIC in assay [1] of over 512 µg/mL. Further, the inhibition in assay [2] was determined as 61%. For the same compound, in assay [3], the IC50 is 53 µM. As to `O=C1N[C@H](CCP(=O)(O)O)CO1`, the inhibition in assay [2] was determined as 0%. For `O=c1oc2cc(-c3ccccc3)cnc2n1CCCP(=O)(O)O`, in assay [1], it took 256 µg/mL (≈ 766 µM) to inhibit growth (MIC). In assay [2], the inhibition amounted to 11%.

For the compound `CC(=O)N(O)CCCc1nnn[nH]1`, in assay [2], the inhibition is 0%. In assay [1], `CC(=O)N(O)CCc1c(C(=O)O)noc1C` registered an MIC of over 512 µg/mL. For the same compound, the inhibition in assay [2] is 41%. In addition, in assay [3], the 50% inhibitory concentration (IC50) was determined as 151 µM. For `CC(=O)N(O)CCCS(=O)(=O)O`, the inhibition in assay [2] was found to be 36%. In assay [3], the IC50 is over 100 µM.

Regarding `CC(=O)N(O)CCCP(=O)(O)OCCc1ccccc1`, in assay [2], the inhibition was 23%. For the compound `O=C1NC(=O)C(CCP(=O)(O)O)N1` (configuration not stated), the inhibition in assay [2] came out at 8%. Same read-out and setting: for `CC(=O)N(O)CCCC(=O)NS(C)(=O)=O` the value was 29%; for `CC(=O)N(O)CCC1NC(=O)NC1=O` (configuration not stated), 13%; for `O=c1oc2cccnc2n1CCCP(=O)(O)O`, 11%. Take `O=c1oc2cc(Br)cnc2n1CCCP(=O)(O)O`: the inhibition in assay [2] came to 7%. For `CC(=O)N(O)CCCC(=O)O`, the inhibition in assay [2] is 0%.

The values above are taken from ChEMBL document CHEMBL1821696, “Substitution of the phosphonic acid and hydroxamic acid functionalities of the DXR inhibitor FR900098: an attempt to improve the activity against Mycobacterium tuberculosis” (Bioorg Med Chem Lett, 2011).
